Measured values: ChEMBL document CHEMBL5036335, “Functional Characterization of the Nemertide α Family of Peptide Toxins” (J Nat Prod, 2021)

Key:
[1] = target: Sodium channel protein type 5 subunit alpha (Homo sapiens, UniProt Q14524); test: Modulator activity at human Nav1.5 expressed in Xenopus laevis oocytes assessed as elicitation in sodium current measured after 1 to 4 days by two-electrode voltage clamp assay; format: cell-based, Oocyte
In short: (§1)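 Channel cRNA, with auxiliary subunits rβ1, hβ1 or TipE, transcribed from linearized plasmids; 50 nL of 1 ng/nL injected into stage V–VI X. laevis oocytes, kept in 96 mM NaCl, 2 mM KCl, 1.8 mM CaCl2, 2 mM MgCl2, 5 mM HEPES pH 7.4 with gentamycin. Two-electrode voltage clamp at 18–22 °C in same bath solution; 3 M KCl electrodes of 0.8–1.5 MΩ; currents filtered at 1 kHz, sampled at 20 kHz. EC50 from Hill equation fit.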

[2] = Modulator activity at german cockroach Nav1 expressed in Xenopus laevis oocytes assessed as elicitation in sodium current measured after 1 to 4 days by two-electrode voltage clamp assay; format: cell-based; settings: Blattella germanica, Oocyte; in short: as §1
[3] = target: Sodium channel protein type 2 subunit alpha (Rattus norvegicus, UniProt P04775); test: Modulator activity at rat Nav1.2 expressed in Xenopus laevis oocytes assessed as elicitation in sodium current measured after 1 to 4 days by two-electrode voltage clamp assay; format: cell-based, Oocyte; in short: as §1
[4] = Toxicity in Artemia salina assessed as mortality incubated for 24 hrs in dark by microwell assay; format: organism-based
In short: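 Nauplii hatched from cysts in aerated artificial seawater (33 g/L), harvested at 24 h, RT. Peptide at 0.003–300 μM in water, in duplicate wells with water control, plus 10–15 nauplii in salt water. Dead and immobilized nauplii counted under a microscope, then the rest killed with MeOH and all counted. % dead or immobilized per well; EC50 by nonlinear regression.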

[5] = target: Sodium channel protein type 9 subunit alpha (Homo sapiens, UniProt Q15858); test: Modulator activity at human Nav1.7 expressed in Xenopus laevis oocytes assessed as elicitation in sodium current measured after 1 to 4 days by two-electrode voltage clamp assay; format: cell-based, Oocyte; in short: as §1
[6] = target: Sodium channel protein type 10 subunit alpha (Rattus norvegicus, UniProt Q62968); test: Modulator activity at rat Nav1.8 expressed in Xenopus laevis oocytes assessed as elicitation in sodium current measured after 1 to 4 days by two-electrode voltage clamp assay; format: cell-based; settings: oocyte
In short: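 Channel cRNA transcribed from linearized plasmid; 50 nL at 1 ng/nL injected into stage V–VI oocytes. Oocytes held in 96 mM NaCl, 2 mM KCl, 1.8 mM CaCl2, 2 mM MgCl2, 5 mM HEPES pH 7.4 with gentamycin. TEVC at 18–22 °C in the same solution, electrodes 3 M KCl, 0.8–1.5 MΩ. Currents filtered 1 kHz, sampled 20 kHz. EC50 from Hill equation fit.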

[7] = target: Sodium channel protein type 1 subunit alpha (Homo sapiens, UniProt P35498); test: Modulator activity at human Nav1.1 expressed in Xenopus laevis oocytes assessed as elicitation in sodium current measured after 1 to 4 days by two-electrode voltage clamp assay; format: cell-based, Oocyte; in short: as §1
[8] = target: Sodium channel protein type 8 subunit alpha (Mus musculus, UniProt Q9WTU3); test: Modulator activity at mouse Nav1.6 expressed in Xenopus laevis oocytes assessed as elicitation in sodium current measured after 1 to 4 days by two-electrode voltage clamp assay; format: cell-based, Oocyte; in short: as §1
[9] = target: Sodium channel protein type 4 subunit alpha (Rattus norvegicus, UniProt P15390); test: Modulator activity at rat Nav1.4 expressed in Xenopus laevis oocytes assessed as elicitation in sodium current measured after 1 to 4 days by two-electrode voltage clamp assay; format: cell-based, Oocyte; in short: as §1
[10] = target: Sodium channel protein type 3 subunit alpha (Rattus norvegicus, UniProt P08104); test: Modulator activity at rat Nav1.3 expressed in Xenopus laevis oocytes assessed as elicitation in sodium current measured after 1 to 4 days by two-electrode voltage clamp assay; format: cell-based, Oocyte; in short: as §1
Sodium channel protein type 3 subunit alpha, sequence (P08104 whole entry): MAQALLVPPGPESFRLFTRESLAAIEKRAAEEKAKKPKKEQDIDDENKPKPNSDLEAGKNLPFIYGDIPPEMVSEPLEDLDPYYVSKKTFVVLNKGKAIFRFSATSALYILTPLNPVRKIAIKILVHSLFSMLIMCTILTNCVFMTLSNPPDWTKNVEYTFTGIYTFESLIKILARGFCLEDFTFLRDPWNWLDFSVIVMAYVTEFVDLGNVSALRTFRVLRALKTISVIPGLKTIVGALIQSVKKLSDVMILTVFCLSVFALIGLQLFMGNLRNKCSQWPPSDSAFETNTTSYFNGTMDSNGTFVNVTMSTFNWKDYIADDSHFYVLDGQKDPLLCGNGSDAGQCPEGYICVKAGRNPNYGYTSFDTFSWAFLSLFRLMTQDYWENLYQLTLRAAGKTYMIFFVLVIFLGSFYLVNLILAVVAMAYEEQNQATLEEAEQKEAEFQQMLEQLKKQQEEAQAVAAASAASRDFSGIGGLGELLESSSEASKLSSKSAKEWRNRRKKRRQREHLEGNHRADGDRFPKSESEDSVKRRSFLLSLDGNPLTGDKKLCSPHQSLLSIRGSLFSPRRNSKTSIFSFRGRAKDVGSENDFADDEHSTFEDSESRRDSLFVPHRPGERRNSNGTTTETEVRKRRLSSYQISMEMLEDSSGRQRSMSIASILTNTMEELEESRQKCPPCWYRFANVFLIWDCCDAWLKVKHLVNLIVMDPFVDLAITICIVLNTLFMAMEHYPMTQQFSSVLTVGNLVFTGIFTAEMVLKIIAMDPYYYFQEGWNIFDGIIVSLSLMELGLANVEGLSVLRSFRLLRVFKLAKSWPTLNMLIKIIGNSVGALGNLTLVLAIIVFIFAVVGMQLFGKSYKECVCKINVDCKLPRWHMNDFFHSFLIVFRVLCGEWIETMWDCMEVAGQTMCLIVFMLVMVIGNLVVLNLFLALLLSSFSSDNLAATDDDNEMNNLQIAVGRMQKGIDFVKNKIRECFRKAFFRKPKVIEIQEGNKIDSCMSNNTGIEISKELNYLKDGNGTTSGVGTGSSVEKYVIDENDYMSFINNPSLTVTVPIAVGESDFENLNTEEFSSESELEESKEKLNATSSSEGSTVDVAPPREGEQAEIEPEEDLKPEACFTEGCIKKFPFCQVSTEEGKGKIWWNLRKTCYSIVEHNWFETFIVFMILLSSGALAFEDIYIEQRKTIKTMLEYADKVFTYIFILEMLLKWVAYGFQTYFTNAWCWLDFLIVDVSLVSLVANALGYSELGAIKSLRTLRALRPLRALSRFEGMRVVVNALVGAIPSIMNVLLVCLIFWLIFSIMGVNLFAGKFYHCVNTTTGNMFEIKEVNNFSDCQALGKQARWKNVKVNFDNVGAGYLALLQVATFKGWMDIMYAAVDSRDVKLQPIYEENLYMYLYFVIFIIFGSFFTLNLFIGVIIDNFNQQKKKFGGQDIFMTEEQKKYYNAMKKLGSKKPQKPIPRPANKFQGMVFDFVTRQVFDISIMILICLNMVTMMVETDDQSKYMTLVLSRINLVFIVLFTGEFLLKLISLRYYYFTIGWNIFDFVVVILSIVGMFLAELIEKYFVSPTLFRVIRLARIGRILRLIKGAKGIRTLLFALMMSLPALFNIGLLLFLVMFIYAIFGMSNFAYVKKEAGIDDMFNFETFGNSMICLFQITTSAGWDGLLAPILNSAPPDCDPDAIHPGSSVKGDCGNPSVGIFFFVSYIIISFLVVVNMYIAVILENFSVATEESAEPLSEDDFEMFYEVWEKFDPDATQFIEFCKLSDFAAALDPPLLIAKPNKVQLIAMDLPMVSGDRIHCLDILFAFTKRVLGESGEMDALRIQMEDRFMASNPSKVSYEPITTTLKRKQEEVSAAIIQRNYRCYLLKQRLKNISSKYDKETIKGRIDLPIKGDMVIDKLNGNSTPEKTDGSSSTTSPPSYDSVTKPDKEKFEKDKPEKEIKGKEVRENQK

Sodium channel protein type 5 subunit alpha, sequence (Q14524 whole entry): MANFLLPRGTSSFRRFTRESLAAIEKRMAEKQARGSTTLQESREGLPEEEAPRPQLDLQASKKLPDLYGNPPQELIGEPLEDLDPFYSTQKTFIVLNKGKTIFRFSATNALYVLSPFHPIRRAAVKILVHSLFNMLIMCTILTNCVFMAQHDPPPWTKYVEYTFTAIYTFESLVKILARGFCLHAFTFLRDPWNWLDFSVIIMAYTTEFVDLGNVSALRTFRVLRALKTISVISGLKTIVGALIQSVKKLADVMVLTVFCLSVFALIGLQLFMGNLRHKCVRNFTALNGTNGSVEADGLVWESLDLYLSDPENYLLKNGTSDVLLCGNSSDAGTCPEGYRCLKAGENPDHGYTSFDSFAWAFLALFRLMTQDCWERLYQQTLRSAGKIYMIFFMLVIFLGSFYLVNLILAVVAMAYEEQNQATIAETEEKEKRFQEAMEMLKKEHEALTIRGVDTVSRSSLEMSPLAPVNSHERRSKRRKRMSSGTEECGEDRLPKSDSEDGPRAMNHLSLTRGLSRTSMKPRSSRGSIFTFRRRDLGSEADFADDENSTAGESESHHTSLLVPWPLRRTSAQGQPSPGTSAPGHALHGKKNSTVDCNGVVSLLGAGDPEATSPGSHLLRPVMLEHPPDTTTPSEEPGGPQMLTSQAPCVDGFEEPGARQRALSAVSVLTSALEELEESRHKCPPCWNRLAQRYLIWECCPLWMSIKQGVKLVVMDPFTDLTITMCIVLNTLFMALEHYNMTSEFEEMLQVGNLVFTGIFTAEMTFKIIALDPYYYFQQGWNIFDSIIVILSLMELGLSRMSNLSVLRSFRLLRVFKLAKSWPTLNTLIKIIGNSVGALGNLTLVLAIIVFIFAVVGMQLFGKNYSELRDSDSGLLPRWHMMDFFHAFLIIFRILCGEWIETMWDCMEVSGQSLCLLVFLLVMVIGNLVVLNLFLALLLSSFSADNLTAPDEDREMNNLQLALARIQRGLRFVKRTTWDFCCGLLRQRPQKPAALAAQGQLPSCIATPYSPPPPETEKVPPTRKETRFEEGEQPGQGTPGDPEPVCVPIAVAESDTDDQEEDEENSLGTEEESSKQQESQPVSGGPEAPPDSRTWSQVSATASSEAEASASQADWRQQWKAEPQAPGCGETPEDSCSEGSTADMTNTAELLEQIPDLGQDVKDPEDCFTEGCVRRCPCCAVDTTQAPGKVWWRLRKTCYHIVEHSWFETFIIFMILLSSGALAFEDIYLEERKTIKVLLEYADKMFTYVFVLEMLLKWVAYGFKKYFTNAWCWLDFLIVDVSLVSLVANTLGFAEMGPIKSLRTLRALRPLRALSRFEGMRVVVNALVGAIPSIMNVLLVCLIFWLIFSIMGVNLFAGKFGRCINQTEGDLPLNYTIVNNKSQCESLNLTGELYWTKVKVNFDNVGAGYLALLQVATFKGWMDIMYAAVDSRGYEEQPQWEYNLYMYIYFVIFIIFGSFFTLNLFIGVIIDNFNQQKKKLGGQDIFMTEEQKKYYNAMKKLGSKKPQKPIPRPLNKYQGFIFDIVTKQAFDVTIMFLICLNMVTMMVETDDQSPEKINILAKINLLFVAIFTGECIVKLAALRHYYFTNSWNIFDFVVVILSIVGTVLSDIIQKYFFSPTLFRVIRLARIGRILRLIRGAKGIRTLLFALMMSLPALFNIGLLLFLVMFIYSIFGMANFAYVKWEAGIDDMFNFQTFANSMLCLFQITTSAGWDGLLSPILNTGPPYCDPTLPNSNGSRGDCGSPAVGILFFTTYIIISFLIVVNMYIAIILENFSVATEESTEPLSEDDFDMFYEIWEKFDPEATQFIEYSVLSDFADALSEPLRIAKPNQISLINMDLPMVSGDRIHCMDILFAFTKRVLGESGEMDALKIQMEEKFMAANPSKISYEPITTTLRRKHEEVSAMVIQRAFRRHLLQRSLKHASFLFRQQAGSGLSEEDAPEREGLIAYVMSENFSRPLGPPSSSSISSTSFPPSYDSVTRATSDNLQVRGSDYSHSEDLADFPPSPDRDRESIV

Compound	EC50 [1]	EC50 [2]	EC50 [3]	EC50 at 24 h [4]	EC50 [5]	EC50 [6]	EC50 [7]	EC50 [8]	EC50 [9]	EC50 [10]	EC50 ([1]; oocyte)	EC50 ([3]; oocyte)	EC50 ([5]; oocyte)	EC50 ([7]; oocyte)	EC50 ([8]; oocyte)	EC50 ([9]; oocyte)	EC50 ([10]; oocyte)
CC[C@H](C)[C@@H]1NC(=O)[C@@H](NC(=O)CN)CSSC[C@@H]2NC(=O)[C@@H]3CSSC[C@@H](C(=O)N[C@@H](CC(N)=O)C(=O)N4C[C@@H](O)C[C@H]4C(=O)N4C[C@@H](O)C[C@H]4C(=O)N[C@@H](CC(N)=O)C(=O)N[C@@H](CCC(N)=O)C(=O)O)NC(=O)[C@H](Cc4cnc[nH]4)NC(=O)[C@H](Cc4ccccc4)NC(=O)[C@H](CC(N)=O)NC(=O)[C@H](Cc4c[nH]c5ccccc45)NC(=O)CNC(=O)[C@H](CSSC[C@H](NC(=O)[C@H](Cc4ccccc4)NC(=O)[C@H](CO)NC(=O)CNC(=O)[C@H]([C@@H](C)O)NC(=O)[C@H](C)NC1=O)C(=O)N[C@@H]([C@@H](C)O)C(=O)N[C@@H](CC(C)C)C(=O)N[C@@H](CO)C(=O)N[C@@H](CCCCN)C(=O)NCC(=O)N3)NC(=O)[C@H](CC(N)=O)NC(=O)[C@H](CCCCN)NC(=O)[C@H]([C@@H](C)O)NC2=O	133 nM	7.8 nM	156 nM	400 nM	73 nM	Not Active	102 nM	66.9 nM	15.4 nM	9.4 nM							
CC[C@H](C)[C@@H]1NC(=O)[C@@H](NC(=O)CN)CSSC[C@@H]2NC(=O)[C@@H]3CSSC[C@@H](C(=O)N[C@@H](CC(N)=O)C(=O)N4C[C@@H](O)C[C@H]4C(=O)N4C[C@@H](O)C[C@H]4C(=O)N[C@@H](CC(N)=O)C(=O)N[C@@H](CCC(N)=O)C(=O)O)NC(=O)[C@H](CCCCN)NC(=O)[C@H](Cc4ccccc4)NC(=O)[C@H](CC(N)=O)NC(=O)[C@H](Cc4c[nH]c5ccccc45)NC(=O)CNC(=O)[C@H](CSSC[C@H](NC(=O)[C@H](Cc4ccccc4)NC(=O)[C@H](CO)NC(=O)CNC(=O)[C@H]([C@@H](C)O)NC(=O)[C@H](CO)NC1=O)C(=O)N[C@@H]([C@@H](C)O)C(=O)N[C@@H](CC(C)C)C(=O)N[C@@H](CO)C(=O)N[C@@H](CCCCN)C(=O)NCC(=O)N3)NC(=O)[C@H](CC(N)=O)NC(=O)[C@H](CCCCN)NC(=O)[C@H]([C@@H](C)O)NC2=O	27.8 nM	11.1 nM	134 nM	400 nM	80.5 nM	Not Active	92 nM	124 nM	14.6 nM	12.9 nM							
CC[C@H](C)[C@@H]1NC(=O)[C@@H](NC(=O)CN)CSSC[C@@H]2NC(=O)[C@@H]3CSSC[C@@H](C(=O)N[C@@H](CC(N)=O)C(=O)N4C[C@@H](O)C[C@H]4C(=O)N4C[C@@H](O)C[C@H]4C(=O)N[C@@H](CC(N)=O)C(=O)N[C@@H](CCC(N)=O)C(=O)O)NC(=O)[C@H](CCCCN)NC(=O)[C@H](Cc4ccccc4)NC(=O)[C@H](CC(N)=O)NC(=O)[C@H](Cc4c[nH]c5ccccc45)NC(=O)CNC(=O)[C@H](CSSC[C@H](NC(=O)CNC(=O)[C@H](CO)NC(=O)CNC(=O)[C@H]([C@@H](C)O)NC(=O)[C@H](CCCCN)NC1=O)C(=O)N[C@@H]([C@@H](C)O)C(=O)N[C@@H](CC(C)C)C(=O)N[C@@H](CO)C(=O)N[C@@H](CCCCN)C(=O)NCC(=O)N3)NC(=O)[C@H](CC(N)=O)NC(=O)[C@H](CCCCN)NC(=O)[C@H]([C@@H](C)O)NC2=O	108 nM	97.5 nM	138 nM	4700 nM	102 nM	Not Active	126 nM	92.8 nM	150 nM	139 nM							
CC[C@H](C)[C@@H]1NC(=O)[C@@H](NC(=O)CN)CSSC[C@@H]2NC(=O)[C@@H]3CSSC[C@@H](C(=O)N[C@@H](CC(N)=O)C(=O)N[C@H](CCCCN)C(=O)N4C[C@@H](O)C[C@H]4C(=O)N[C@@H](CC(N)=O)C(=O)N[C@@H](CCC(N)=O)C(=O)O)NC(=O)[C@H](Cc4cnc[nH]4)NC(=O)[C@H](Cc4ccccc4)NC(=O)[C@H](CC(N)=O)NC(=O)[C@H](Cc4c[nH]c5ccccc45)NC(=O)CNC(=O)[C@H](CSSC[C@H](NC(=O)[C@H](CCSC)NC(=O)[C@H](CO)NC(=O)CNC(=O)[C@H](C(C)C)NC(=O)[C@@H]4CCCN4C1=O)C(=O)N[C@@H]([C@@H](C)O)C(=O)N[C@@H](CC(C)C)C(=O)N[C@@H](CO)C(=O)N[C@@H](CC(N)=O)C(=O)NCC(=O)N3)NC(=O)[C@H](CC(N)=O)NC(=O)[C@H](CCCCN)NC(=O)[C@H]([C@@H](C)O)NC2=O		9.5 nM		6100 nM		Not Active					156 nM	50.4 nM	129 nM	172 nM	148 nM	811 nM	170 nM
CC[C@H](C)[C@@H]1NC(=O)[C@@H](NC(=O)CN)CSSC[C@@H]2NC(=O)[C@@H]3CSSC[C@@H](C(=O)N[C@@H](CC(N)=O)C(=O)N4C[C@@H](O)C[C@H]4C(=O)N4C[C@@H](O)C[C@H]4C(=O)N[C@@H](CC(N)=O)C(=O)N[C@@H](CCC(N)=O)C(=O)O)NC(=O)[C@H](Cc4cnc[nH]4)NC(=O)[C@H](Cc4ccccc4)NC(=O)[C@H](CC(N)=O)NC(=O)[C@H](Cc4c[nH]c5ccccc45)NC(=O)CNC(=O)[C@H](CSSC[C@H](NC(=O)[C@H](Cc4ccccc4)NC(=O)[C@H](CO)NC(=O)CNC(=O)[C@H]([C@@H](C)O)NC(=O)[C@H](CCCCN)NC1=O)C(=O)N[C@@H]([C@@H](C)O)C(=O)N[C@@H](CC(C)C)C(=O)N[C@@H](CO)C(=O)N[C@@H](CCCCN)C(=O)NCC(=O)N3)NC(=O)[C@H](CC(N)=O)NC(=O)[C@H](CCCCN)NC(=O)[C@H]([C@@H](C)O)NC2=O	215 nM	2.6 nM	24.3 nM	2800 nM	97.2 nM	Not Active	7.9 nM	36.3 nM	46.4 nM	106 nM							
CC[C@H](C)[C@@H]1NC(=O)[C@@H](NC(=O)CN)CSSC[C@@H]2NC(=O)[C@@H]3CSSC[C@@H](C(=O)N[C@@H](CC(N)=O)C(=O)N4C[C@@H](O)C[C@H]4C(=O)N4C[C@@H](O)C[C@H]4C(=O)N[C@@H](CC(N)=O)C(=O)N[C@@H](CCC(N)=O)C(=O)O)NC(=O)[C@H](CCCCN)NC(=O)[C@H](Cc4ccccc4)NC(=O)[C@H](CC(N)=O)NC(=O)[C@H](Cc4c[nH]c5ccccc45)NC(=O)CNC(=O)[C@H](CSSC[C@H](NC(=O)[C@H](C(C)C)NC(=O)[C@H](CO)NC(=O)CNC(=O)[C@H]([C@@H](C)O)NC(=O)[C@H](C)NC1=O)C(=O)N[C@@H]([C@@H](C)O)C(=O)N[C@@H](CC(C)C)C(=O)N[C@@H](CO)C(=O)N[C@@H](CCCCN)C(=O)NCC(=O)N3)NC(=O)[C@H](CC(N)=O)NC(=O)[C@H](CCCCN)NC(=O)[C@H]([C@@H](C)O)NC2=O	149 nM	87.2 nM	97.9 nM	2900 nM	1300 nM	Not Active	126 nM	1360 nM	1150 nM	128 nM							
